Data published in ChEMBL document CHEMBL1144619, “The synthesis and biological evaluation of novel series of nitrile-containing fluoroquinolones as antibacterial agents” (Bioorg Med Chem Lett, 2007).
Values after ≈ are worked out from the molar mass of the structure shown.

Tests used:
Streptococcus pneumoniae [1] = experiment: Antibacterial activity against fluoroquinolone resistance Streptococcus pneumoniae SP3765; assay type: functional
Haemophilus influenzae = experiment: Antibacterial activity against Haemophilus influenzae HI3542; assay type: functional; conditions: HI-3542
[2] = target: Voltage-gated inwardly rectifying potassium channel KCNH2 (Homo sapiens, UniProt Q12809); experiment: Displacement of [3H]dofetilide from human ERG by fliter binding assay
Voltage-gated inwardly rectifying potassium channel KCNH2, sequence (Q12809 whole entry): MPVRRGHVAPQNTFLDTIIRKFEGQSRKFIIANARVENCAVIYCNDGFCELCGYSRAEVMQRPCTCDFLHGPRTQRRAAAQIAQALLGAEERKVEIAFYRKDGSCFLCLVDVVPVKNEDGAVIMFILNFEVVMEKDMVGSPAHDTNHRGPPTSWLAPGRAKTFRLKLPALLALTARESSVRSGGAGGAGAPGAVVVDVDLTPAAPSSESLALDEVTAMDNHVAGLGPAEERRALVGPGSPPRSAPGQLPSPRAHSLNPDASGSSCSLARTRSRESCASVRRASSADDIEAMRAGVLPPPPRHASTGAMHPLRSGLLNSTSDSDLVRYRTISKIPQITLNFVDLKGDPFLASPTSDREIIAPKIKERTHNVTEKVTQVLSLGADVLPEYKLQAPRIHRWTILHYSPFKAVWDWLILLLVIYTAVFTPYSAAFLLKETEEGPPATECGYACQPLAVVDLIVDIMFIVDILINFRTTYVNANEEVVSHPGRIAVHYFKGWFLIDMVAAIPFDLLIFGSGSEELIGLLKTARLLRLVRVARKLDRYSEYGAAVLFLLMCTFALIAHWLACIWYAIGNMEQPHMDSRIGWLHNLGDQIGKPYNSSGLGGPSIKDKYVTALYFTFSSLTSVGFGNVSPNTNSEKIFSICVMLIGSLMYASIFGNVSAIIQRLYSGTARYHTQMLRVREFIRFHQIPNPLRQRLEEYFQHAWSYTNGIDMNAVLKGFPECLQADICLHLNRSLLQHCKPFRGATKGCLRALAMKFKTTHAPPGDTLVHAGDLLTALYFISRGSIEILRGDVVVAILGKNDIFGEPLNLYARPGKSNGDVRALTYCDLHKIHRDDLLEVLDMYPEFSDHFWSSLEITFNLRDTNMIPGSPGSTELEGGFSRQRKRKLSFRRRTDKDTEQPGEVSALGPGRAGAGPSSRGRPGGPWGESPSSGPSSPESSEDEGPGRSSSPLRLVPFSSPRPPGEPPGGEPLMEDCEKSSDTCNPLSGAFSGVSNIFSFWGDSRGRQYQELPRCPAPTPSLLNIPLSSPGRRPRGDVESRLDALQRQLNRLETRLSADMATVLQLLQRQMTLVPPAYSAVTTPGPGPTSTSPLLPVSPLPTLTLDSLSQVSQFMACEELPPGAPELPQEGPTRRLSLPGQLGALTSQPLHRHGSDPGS

Moraxella catarrhalis = experiment: Antibacterial activity against Moraxella catarrhalis BC-3531; assay type: functional
Rattus norvegicus = experiment: AUC in rat at 1 mg/kg, iv; assay type: ADME, organism-based, Plasma; design: dose 1 mg/kg, route intravenous; conditions: in vivo
[3] = Clearance in rat at 1 mg/kg, iv; assay type: ADME, organism-based; design: dose 1 mg/kg, route intravenous; conditions: in vivo
[4] = Volume of distribution in rat at 1 mg/kg, iv; assay type: ADME, organism-based; design: dose 1 mg/kg, route intravenous; conditions: in vivo, read-out: Vdss
[5] = Half life in rat at 1 mg/kg, iv; assay type: ADME, organism-based; design: dose 1 mg/kg, route intravenous; conditions: in vivo
[6] = Cmax in rat at 5 mg/kg, po; assay type: ADME, organism-based; design: dose 5 mg/kg, route oral; conditions: in vivo
Staphylococcus aureus [7] = experiment: Antibacterial activity against Staphylococcus aureus UC76; assay type: functional
Staphylococcus aureus [8] = experiment: Antibacterial activity against Staphylococcus aureus SA2552; assay type: functional
Streptococcus pneumoniae [9] = experiment: Antibacterial activity against Streptococcus pneumoniae SV1; assay type: functional
[10] = Bioavailability in rat at 5 mg/kg, po; assay type: ADME, organism-based; conditions: in vivo
hERG (KCNH2) = hERG (KCNH2) (Homo sapiens, UniProt Q12809); experiment: Displacement of [3H]dofetilide from human ERG at 300 uM; conditions: probe [3H]dofetilide
hERG (KCNH2), sequence (Q12809 whole entry): as above
Summary of the method: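 Radioligand filter-binding assay measuring displacement of [3H]-dofetilide from the hERG channel, run as in a patent protocol.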

Compound	MIC (Streptococcus pneumoniae [1]) [µg/mL]	MIC (Haemophilus influenzae) [µg/mL]	Ki [2] [µM]	MIC (Moraxella catarrhalis) [µg/mL]	AUC (Rattus norvegicus) [ug/hr.ml]	clearance [3] [mL/min/kg]	Vd [4] [L/kg]	half-life [5] [h]	Cmax [6] [ng/mL]	MIC (Staphylococcus aureus [7]) [µg/mL]	MIC (Staphylococcus aureus [8]) [µg/mL]	MIC (Streptococcus pneumoniae [9]) [µg/mL]	bioavailability [10] [%]	inhibition at 300 µM (hERG (KCNH2)) [%]
COc1c(N2CC[C@@H]([C@H](C)NCCC#N)C2)c(F)cc2c(=O)c(C(=O)O)cn(C3CC3)c12	0.125 (≈ 0.282 µM)	0.06 (≈ 0.136 µM)	> 150	0.06 (≈ 0.136 µM)	3.5	24	2.5	2.7	1200	0.004 (≈ 0.00904 µM)	0.008 (≈ 0.0181 µM)	0.015 (≈ 0.0339 µM)	70	2
CC1COc2c(N3CC[C@@H]([C@@H](N)CC#N)C3)c(F)cc3c(=O)c(C(=O)O)cn1c23 (some centres undefined)	0.125 (≈ 0.312 µM)	0.008 (≈ 0.02 µM)	> 150	0.125 (≈ 0.312 µM)	–	–	–	–	–	0.008 (≈ 0.02 µM)	0.06 (≈ 0.15 µM)	0.015 (≈ 0.0375 µM)	–	22
CC1COc2c(N3CC[C@@H]([C@H](C)NCCC#N)C3)c(F)cc3c(=O)c(C(=O)O)cn1c23 (some centres undefined)	0.25 (≈ 0.583 µM)	0.06 (≈ 0.14 µM)	> 150	0.125 (≈ 0.292 µM)	–	–	–	–	–	0.015 (≈ 0.035 µM)	0.03 (≈ 0.07 µM)	0.06 (≈ 0.14 µM)	–	10
Cc1c(N2CC(C)(CN)C2)c(F)cc2c(=O)c(C(=O)O)cn(C3CC3)c12	2 (≈ 5.56 µM)	0.015 (≈ 0.0417 µM)	–	0.06 (≈ 0.167 µM)	2.5	33	2.5	1.3	300	0.06 (≈ 0.167 µM)	0.06 (≈ 0.167 µM)	0.06 (≈ 0.167 µM)	18	–
C[C@H]1COc2c(N3CCN(C)CC3)c(F)cc3c(=O)c(C(=O)O)cn1c23.C[C@H]1COc2c(N3CCN(C)CC3)c(F)cc3c(=O)c(C(=O)O)cn1c23.O [LEVOFLOXACIN]	–	0.015	–	0.06	–	–	–	–	–	0.125	0.5	–	–	10
CN[C@@H](CC#N)[C@@H]1CCN(c2c(F)cc3c(=O)c(C(=O)O)cn(C4CC4)c3c2OC)C1	0.5 (≈ 1.17 µM)	0.03 (≈ 0.07 µM)	> 150	0.06 (≈ 0.14 µM)	4.4	19	1.8	2.4	1400	0.008 (≈ 0.0187 µM)	0.06 (≈ 0.14 µM)	0.06 (≈ 0.14 µM)	53	9
CCC1(CNCCC#N)CN(c2c(F)cc3c(=O)c(C(=O)O)cn(C4CC4)c3c2C)C1	2 (≈ 4.69 µM)	0.06 (≈ 0.141 µM)	> 150	0.25 (≈ 0.586 µM)	6.5	13	1	1.4	2600	0.03 (≈ 0.0703 µM)	0.03 (≈ 0.0703 µM)	0.125 (≈ 0.293 µM)	92	25
CN[C@@H](C)[C@@H]1CCN(c2c(F)cc3c(=O)c(C(=O)O)cn(C4CC4)c3c2OC)C1 [PREMAFLOXACIN]	0.125 (≈ 0.31 µM)	0.015 (≈ 0.0372 µM)	> 150	0.06 (≈ 0.149 µM)	–	–	–	–	–	0.015 (≈ 0.0372 µM)	0.06 (≈ 0.149 µM)	0.008 (≈ 0.0198 µM)	–	40
COc1c(N2CC[C@@H]([C@@H](N)CC#N)C2)ccc2c(=O)c(C(=O)O)cn(C3CC3)c12	0.5 (≈ 1.26 µM)	0.06 (≈ 0.151 µM)	> 150	0.125 (≈ 0.315 µM)	5.2	16	0.5	1.8	1400	0.008 (≈ 0.0202 µM)	0.06 (≈ 0.151 µM)	0.03 (≈ 0.0757 µM)	22	30
COc1c(N2CC[C@@H]([C@@H](N)CC#N)C2)c(F)cc2c(=O)c(C(=O)O)cn(C3CC3)c12	0.125 (≈ 0.302 µM)	0.008 (≈ 0.0193 µM)	> 150	0.03 (≈ 0.0724 µM)	–	–	–	–	–	0.001 (≈ 0.00241 µM)	0.002 (≈ 0.00483 µM)	0.008 (≈ 0.0193 µM)	–	29
Cc1c(N2CC(C)(CNCCC#N)C2)c(F)cc2c(=O)c(C(=O)O)cn(C3CC3)c12	2 (≈ 4.85 µM)	0.06 (≈ 0.145 µM)	> 150	0.125 (≈ 0.303 µM)	–	–	–	–	–	0.03 (≈ 0.0727 µM)	0.03 (≈ 0.0727 µM)	0.125 (≈ 0.303 µM)	–	18
CN[C@@H](CC#N)[C@@H]1CCN(c2c(F)cc3c(=O)c(C(=O)O)cn4c3c2OCC4C)C1 (some centres undefined)	2 (≈ 4.83 µM)	0.03 (≈ 0.0724 µM)	> 150	0.25 (≈ 0.603 µM)	–	–	–	–	–	0.06 (≈ 0.145 µM)	0.125 (≈ 0.302 µM)	0.125 (≈ 0.302 µM)	–	19
CC1COc2c(N3CC[C@@H]([C@H](C)N)C3)c(F)cc3c(=O)c(C(=O)O)cn1c23 (some centres undefined)	0.25 (≈ 0.666 µM)	0.008 (≈ 0.0213 µM)	> 100	0.06 (≈ 0.16 µM)	–	–	–	–	–	0.015 (≈ 0.04 µM)	0.125 (≈ 0.333 µM)	0.03 (≈ 0.0799 µM)	–	35
